{"source": "ChEMBL document CHEMBL4422632", "about": "“Design of Novel Inhibitors of Human Thymidine Phosphorylase: Synthesis, Enzyme Inhibition, in Vitro Toxicity, and Impact on Human Glioblastoma Cancer” (J Med Chem, 2019)", "key": {"[1]": {"experiment": "Cytotoxicity against human HepG2 cells assessed as cell viability at 25 uM after 72 hrs by MTT assay relative to control", "type": "cell-based", "conditions": "read-out: Activity", "summary_of_the_method": "(§1)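 Cells grown in DMEM with 10% FBS at 37 °C, 5% CO₂; seeded 2 x 10³ cells/well, adhered 24 h, then exposed 72 h. MTT: 1 mg/mL for 3 h, formazan in DMSO, absorbance 595 nm. NRU: neutral red 25 µg/mL in serum-free medium for 3 h, desorbed in ethanol:acetic acid:water. Viability as % of untreated control; mean ± SEM of three to five independent experiments in triplicate.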"}, "[2]": {"experiment": "Cytotoxicity against human HepG2 cells assessed as cell viability at 50 uM after 72 hrs by MTT assay relative to control", "type": "cell-based", "conditions": "read-out: Activity", "summary_of_the_method": "as §1"}, "[3]": {"experiment": "Cytotoxicity against human HepG2 cells assessed as cell viability at 1000 uM after 72 hrs by MTT assay relative to control", "type": "cell-based", "conditions": "read-out: Activity", "summary_of_the_method": "as §1"}, "[4]": {"experiment": "Cytotoxicity against human HepG2 cells assessed as cell viability at 500 uM after 72 hrs by neutral red uptake-based assay relative to control", "conditions": "read-out: Activity", "summary_of_the_method": "as §1"}, "[5]": {"experiment": "Cytotoxicity against African green monkey Vero cells assessed as cell viability at 100 uM after 72 hrs by MTT assay relative to control", "type": "cell-based", "conditions": "chlorocebus sabaeus, read-out: Activity", "summary_of_the_method": "as §1"}, "[6]": {"experiment": "Cytotoxicity against African green monkey Vero cells assessed as cell viability at 250 uM after 72 hrs by MTT assay relative to control", "type": "cell-based", "conditions": "chlorocebus sabaeus, read-out: Activity", "summary_of_the_method": "as §1"}, "[7]": {"experiment": "Cytotoxicity against African green monkey Vero cells assessed as cell viability at 1000 uM after 72 hrs by MTT assay relative to control", "type": "cell-based", "conditions": "chlorocebus sabaeus, read-out: Activity", "summary_of_the_method": "as §1"}, "[8]": {"experiment": "Cytotoxicity against African green monkey Vero cells assessed as cell viability at 50 uM after 72 hrs by neutral red uptake-based assay relative to control", "conditions": "chlorocebus sabaeus, read-out: Activity", "summary_of_the_method": "as §1"}, "[9]": {"experiment": "Cytotoxicity against human HaCaT cells assessed as cell viability at 1000 uM after 72 hrs by MTT assay relative to control", "type": "cell-based", "conditions": "read-out: Activity", "summary_of_the_method": "as §1"}, "[10]": {"experiment": "Cytotoxicity against human HaCaT cells assessed as cell viability at 100 uM after 72 hrs by neutral red uptake-based assay relative to control", "conditions": "read-out: Activity", "summary_of_the_method": "as §1"}, "[11]": {"experiment": "Cytotoxicity against human HaCaT cells assessed as cell viability at 250 uM after 72 hrs by neutral red uptake-based assay relative to control", "conditions": "read-out: Activity", "summary_of_the_method": "as §1"}, "[12]": {"experiment": "Cytotoxicity against mouse RAW264.7 cells assessed as cell viability at 25 uM after 72 hrs by MTT assay relative to control", "type": "cell-based", "conditions": "read-out: Activity", "summary_of_the_method": "(§2)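 Cells kept in DMEM with 10% heat-inactivated FBS, 1% penicillin-streptomycin and 0.1% fungizone at 37 °C, 5% CO₂. U-87 MG seeded at 2 x 10^3 cells/well, RAW 264.7 at 5 x 10^2, adhered 24 h, then exposed 72 h. MTT: 1 mg/mL for 3 h, formazan in DMSO, A595. NRU: 25 μg/mL dye, 3 h, ethanol:acetic acid:water desorb. Untreated wells = 100%; three to five independent experiments in triplicate.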"}, "[13]": {"experiment": "Cytotoxicity against mouse RAW264.7 cells assessed as cell viability at 50 uM after 72 hrs by MTT assay relative to control", "type": "cell-based", "conditions": "read-out: Activity", "summary_of_the_method": "as §2"}, "[14]": {"experiment": "Cytotoxicity against mouse RAW264.7 cells assessed as cell viability at 100 uM after 72 hrs by MTT assay relative to control", "type": "cell-based", "conditions": "read-out: Activity", "summary_of_the_method": "as §2"}, "[15]": {"experiment": "Cytotoxicity against mouse RAW264.7 cells assessed as cell viability at 250 uM after 72 hrs by MTT assay relative to control", "type": "cell-based", "conditions": "read-out: Activity", "summary_of_the_method": "as §2"}, "[16]": {"experiment": "Cytotoxicity against mouse RAW264.7 cells assessed as cell viability at 500 uM after 72 hrs by MTT assay relative to control", "type": "cell-based", "conditions": "read-out: Activity", "summary_of_the_method": "as §2"}, "[17]": {"experiment": "Cytotoxicity against mouse RAW264.7 cells assessed as cell viability at 25 uM after 72 hrs by neutral red uptake-based assay relative to control", "conditions": "read-out: Activity", "summary_of_the_method": "as §2"}, "[18]": {"experiment": "Cytotoxicity against mouse RAW264.7 cells assessed as cell viability at 50 uM after 72 hrs by neutral red uptake-based assay relative to control", "conditions": "read-out: Activity", "summary_of_the_method": "as §2"}, "[19]": {"experiment": "Cytotoxicity against human U87MG cells assessed as cell viability at 1000 uM after 72 hrs by MTT assay relative to control", "type": "cell-based, U-87MG ATCC", "conditions": "read-out: Activity", "summary_of_the_method": "as §1"}, "[20]": {"experiment": "Cytotoxicity against human U87MG cells assessed as cell viability at 50 uM after 72 hrs by neutral red uptake-based assay relative to control", "set-up": "species or system U-87MG ATCC", "conditions": "read-out: Activity", "summary_of_the_method": "as §2"}, "[21]": {"experiment": "Half life in human liver S9 fraction at 2 uM up to 30 mins in presence of NADPH by HPLC-MS/MS analysis", "type": "ADME, subcellular"}, "[22]": {"experiment": "AUMCt in CF1 mouse at 50 mg/kg, ip by non-compartmental analysis", "type": "ADME, organism-based", "conditions": "in vivo", "summary_of_the_method": "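Male CF1 mice, single ip 50 mg/kg in 0.9% saline, 3 animals per time point sampled 0.03–2 h; heparinized blood. AUMC0→t computed by trapezoidal rule to last point (2 h); non-compartmental analysis.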"}, "[23]": {"tested_on": "U-87 MG", "experiment": "Antitumor activity against human U87MG cells xenografted in BALB/c nude mouse assessed as tumor growth inhibition 50 mg/kg/day, ip administered for 14 days", "type": "functional, organism-based", "conditions": "U-87MG ATCC", "summary_of_the_method": "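5 x 10⁵ U-87 MG cells implanted subcutaneously in right flank of male BALB/c nude mice; at about 50 mm³, randomized to saline or ip 50 mg/kg/day, with temozolomide 50 mg/kg/day in the combination arm, for 14 days. Relative tumor volume = volume on day / day 0; TGI on day 14 = [1 − RTV treated/RTV control] x 100. Two-way ANOVA with Bonferroni.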"}, "[24]": {"experiment": "Toxicity in nude BALB/c mouse xenografted with human U87MG cells assessed as reduction in body weight at 50 mg/kg, […]", "type": "organism-based", "conditions": "in vivo, ip, 120 h"}, "[25]": {"tested_on": "U-87 MG", "experiment": "Anti-angiogenic activity in tumor of human U87MG cells xenografted in nude BALB/c mouse assessed as reduction in VEGF staining at 50 mg/kg, ip administered for 14 days by immunohistochemistry", "type": "functional, organism-based", "conditions": "U-87MG ATCC", "summary_of_the_method": "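Male nude mice bearing subcutaneous right-flank xenografts of 5 x 10⁵ U-87 MG cells; dosing began at about 50 mm³ tumors, ip daily for 14 days. Tumors formalin-fixed, paraffin sections 3 µm; citrate pH 6 antigen retrieval at 95-98 °C; primary antibody overnight at 4 °C, HRP secondary, DAB. Positive area quantified by optical density at x200, 4 images per tumor; mean ± SEM, one-way ANOVA with Dunnett.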"}, "[26]": {"tested_on": "U-87 MG", "experiment": "Anti-angiogenic activity in tumor of human U87MG cells xenografted in nude BALB/c mouse assessed as reduction in number of blood vessels at 50 mg/kg, ip administered for 14 days by hematoxylin and eosin-staining based light microscopy", "type": "functional, organism-based", "conditions": "U-87MG ATCC", "summary_of_the_method": "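U-87 MG flank xenografts (5 x 10⁵ cells) in male nude mice; ip treatment daily from about 50 mm³ for 14 days, with temozolomide at 50 mg/kg/day in the co-treatment arm. Vessel density counted on HE-stained 3 µm sections by hot-spot method, mean of four fields per tumor at x200, avoiding gross haemorrhage. One-way ANOVA/Dunnett.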"}, "[27]": {"tested_on": "U-87 MG", "experiment": "Induction of apoptosis in human U87MG cells xenografted in BALB/c nude mouse assessed as caspase-3 levels at 50 mg/kg, ip after 14 days by immunohistochemistry", "type": "functional, organism-based", "conditions": "U-87MG ATCC", "summary_of_the_method": "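Male BALB/c nude mice implanted subcutaneously with 5 x 10⁵ U-87 MG cells in the right flank. Treated IP at 50 mg/kg/day for 14 days, with saline controls, starting once tumors reached about 50 mm³. Tumors fixed in formaldehyde and cut at 3 µm. Citrate pH 6 antigen retrieval.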"}}, "note": "Activity calls are given as the source filed them. The calls are words filed in the database; no cut-off is given here."}
{"smiles": "O=c1[nH]c(CNC(CO)CO)c(I)c(=O)[nH]1", "values": [{"measurement": "viability at 72 h, 25 µM", "setting": "[1]", "result": 103, "unit": "%"}, {"measurement": "viability at 72 h, 50 µM", "setting": "[2]", "result": 100, "unit": "%"}, {"measurement": "viability at 72 h, 1000 µM", "setting": "[3]", "result": 82, "unit": "%"}, {"measurement": "viability at 72 h, 500 µM", "setting": "[4]", "result": 96, "unit": "%"}, {"measurement": "viability at 72 h, 100 µM", "setting": "[5]", "result": 96, "unit": "%"}, {"measurement": "viability at 72 h, 250 µM", "setting": "[6]", "result": 95, "unit": "%"}, {"measurement": "viability at 72 h, 1000 µM", "setting": "[7]", "result": 75, "unit": "%"}, {"measurement": "viability at 72 h, 50 µM", "setting": "[8]", "result": 112, "unit": "%"}, {"measurement": "viability at 72 h, 1000 µM", "setting": "[9]", "result": 81, "unit": "%"}, {"measurement": "viability at 72 h, 100 µM", "setting": "[10]", "result": 104, "unit": "%"}, {"measurement": "viability at 72 h, 250 µM", "setting": "[11]", "result": 100, "unit": "%"}, {"measurement": "viability at 72 h, 25 µM", "setting": "[12]", "result": 103, "unit": "%"}, {"measurement": "viability at 72 h, 50 µM", "setting": "[13]", "result": 99, "unit": "%"}, {"measurement": "viability at 72 h, 100 µM", "setting": "[14]", "result": 99, "unit": "%"}, {"measurement": "viability at 72 h, 250 µM", "setting": "[15]", "result": 95, "unit": "%"}, {"measurement": "viability at 72 h, 500 µM", "setting": "[16]", "result": 91, "unit": "%"}, {"measurement": "viability at 72 h, 25 µM", "setting": "[17]", "result": 105, "unit": "%"}, {"measurement": "viability at 72 h, 50 µM", "setting": "[18]", "result": 102, "unit": "%"}, {"measurement": "viability at 72 h, 1000 µM", "setting": "[19]", "result": 83, "unit": "%"}, {"measurement": "viability at 72 h, 50 µM", "setting": "[20]", "result": 101, "unit": "%"}, {"measurement": "half-life at 2 µM", "setting": "[21]", "result": 28.1, "unit": "min"}, {"measurement": "AUMCt", "setting": "[22]", "result": 6.3, "unit": "µg·h²/mL"}, {"measurement": "TGI", "setting": "[23]", "result": "Active"}, {"measurement": "Activity", "setting": "[24]", "result": "Non-Toxic"}, {"measurement": "Activity", "setting": "[25]", "result": "Active"}, {"measurement": "Activity", "setting": "[26]", "result": "Active"}, {"measurement": "Activity", "setting": "[27]", "result": "inactive"}]}
